The series can be described thus: Toxicity liver stage against HepG2, at 10uM. More on the design: test concentration 10 uM, cell line HepG2-A16-CD81EGFP. Format: cell-based. The following applies: human, HepG2-A16-CD81EGFP cells; read-out: INHIBITION
In a few lines:
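Uninfected HepG2-A16-CD81EGFP cells, 3 × 10^3 per well, 1536-well, plated on prespotted compound at 10 μM final, parasite-free screening media added to match infected plates; puromycin 10 μM positive, DMSO 0.5% negative; run in parallel with 48 h PbLuc assay at 37 °C, 5% CO2; viability by CellTiter-Glo luminescence, normalized to controls.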
Regarding `Cn1cc(-c2nnc3sc(C4CC4)nn23)cn1`, the cytotoxicity at 10 µM was -3.08%.

Turning to `CC1c2ncc(COCC3CCCC3)n2CCN1S(=O)(=O)N(C)C` (configuration not stated), the cytotoxicity at 10 µM is 14.6%.

Regarding `O=C(CCO)N1CCC2(CCc3ccc(-c4ccoc4)cc32)CC1`, the cytotoxicity at 10 µM came to 16.1%.

In the case of `Cn1cccc1C(=O)N1CCCC2(CCCN2S(C)(=O)=O)C1` (configuration not stated), the cytotoxicity at 10 µM turned out to be 6.28%.

Turning to `Cc1cnc(N2CCC3(CC2)CC(NS(C)(=O)=O)CO3)nc1` (configuration not stated), the cytotoxicity at 10 µM worked out at 2.87%.

`Cc1cc(C(=O)N2CCc3ncnc(-c4cnn(C)c4)c3CC2)no1`: the cytotoxicity at 10 µM worked out at 8.88%.

As for `Cc1nccc([C@H]2C[C@@H]3CCN(S(=O)(=O)C4CC4)C[C@H]3O2)n1`, the cytotoxicity at 10 µM was -2.3%.

`Cn1cc(N2CC3(CCN(S(C)(=O)=O)C3)CC2=O)cn1` (configuration not stated): the cytotoxicity at 10 µM amounted to 9.04%.

`Cc1nc2ncc3c(=O)n(C)ccc3n2n1`: the cytotoxicity at 10 µM is -15.4%.

In the case of `Cc1ccc(C)c(C(NC(=O)C2CC2)c2cccnc2)c1` (configuration not stated), the cytotoxicity at 10 µM was -3.5%.

For `Cc1cc(C(F)(F)F)nn1CCCNC(=O)C1CCN(S(C)(=O)=O)CC1`, the cytotoxicity at 10 µM is -4.56%.

`Cc1cc(C(=O)Nc2cnn(CC(F)(F)F)c2)nc(N(C)C)n1`: the cytotoxicity at 10 µM is -2.89%.

For `CCCn1cc(Cl)c(C(=O)N2C[C@@H](O)[C@H](NC(C)=O)C2)n1`, the cytotoxicity at 10 µM is -0.255%.

Regarding `Cn1cc(C(=O)N2CCC(c3cc(CCO)n(C)n3)C2)cn1` (configuration not stated), the cytotoxicity at 10 µM was -0.0959%.

Consider `CC(C)c1[nH]c2ncccc2c1CN1CCC(O)CC1`, for which the cytotoxicity at 10 µM worked out at 2.57%.

With `Cn1ccnc1CN1CCOC(Cc2ccccc2)C1` (configuration not stated), the cytotoxicity at 10 µM was -0.479%.

On to `Cc1cncc(C2CCCN2CCO)n1` (configuration not stated), for which the cytotoxicity at 10 µM is -3.14%.

On to `Nc1cccnc1N1CCC(O)CC1`, for which the cytotoxicity at 10 µM was found to be 2.3%.

Turning to `O=C(Cc1cccc(O)c1)NCCNc1nccc(C(F)(F)F)n1`, the cytotoxicity at 10 µM worked out at 7.48%.

`Cc1cc(C)cc(NCCC(=O)NC2CCCCC2)c1`: the cytotoxicity at 10 µM is 7.61%.

For `CCCS(=O)(=O)NCC(O)c1c(Cl)cccc1Cl` (configuration not stated), the cytotoxicity at 10 µM came out at 7.52%.

As for `CC(C)OCCC1CCCCN1S(C)(=O)=O` (configuration not stated), the cytotoxicity at 10 µM was 2.43%.

Consider `CN(C)c1cccc(C(=O)Nc2cnn(CC(N)=O)c2)c1`, for which the cytotoxicity at 10 µM came out at 3.63%.

Take `C[C@@H]1CN(Cc2ccc(-c3ccncc3)cc2F)CC(C(N)=O)O1` (some centres not stated): the cytotoxicity at 10 µM was found to be 2.4%.

For `N#CC1(NC(=O)CN2CCc3c(ncn3C3CC3)C2)CCCC1`, the cytotoxicity at 10 µM was 12.1%.

Consider `COc1ccccc1C(=O)N(Cc1nc(C)cs1)CC1CCCO1` (configuration not stated), for which the cytotoxicity at 10 µM stood at 0.136%.

For the molecule `CCCNC(=O)Cn1c(C)nn(C(C)(C)C)c1=O`, the cytotoxicity at 10 µM came out at 4.62%.

With `CS(=O)(=O)NC1CCN(C(=O)c2ccc3ccccc3c2)C1` (configuration not stated), the cytotoxicity at 10 µM is -9.14%.

Take `COc1ccccc1C(C)CNC(=O)c1c(C)nn(C)c1OC` (configuration not stated): the cytotoxicity at 10 µM was -11.4%.

In the case of `CCN1CCN(Cc2nc(C)no2)CC1`, the cytotoxicity at 10 µM came out at 0.978%.

Turning to `Cc1cnn(CC2CCCN2C(=O)CCc2c(C)nn(C)c2C)c1` (configuration not stated), the cytotoxicity at 10 µM is 0.407%.

Turning to `COc1ccc(C(C)NC(=O)NCCNc2ccccn2)c(OC)c1` (configuration not stated), the cytotoxicity at 10 µM was determined as 0.00455%.

Take `CCOCc1ccccc1NC(=O)NCC(C)(O)c1cccs1` (configuration not stated): the cytotoxicity at 10 µM was -0.966%.

Turning to `CNC(=O)CN(C)c1cncc(OCc2ccccc2)n1`, the cytotoxicity at 10 µM is 1.15%.

Consider `c1ccn2c(SCC3CN=C(N4CCOCC4)S3)ncc2c1` (configuration not stated), for which the cytotoxicity at 10 µM was 11.8%.

As for `O=C(c1cncc(Br)c1)N1CCCc2c(F)cc(F)cc21`, the cytotoxicity at 10 µM was found to be 2.81%.

Take `O=C(CN(Cc1ccco1)C1CC1)Nc1ccc(Br)cn1`: the cytotoxicity at 10 µM was -2.65%.

Regarding `COc1ccc(C)cc1C(C)NCc1cnnn1C` (configuration not stated), the cytotoxicity at 10 µM was determined as 0.211%.

Regarding `Cc1ccn(-c2ccc(NCc3ccnc(N4CCCCC4)c3)nn2)n1`, the cytotoxicity at 10 µM is -0.715%.

Take `CC(C)c1nc2n(n1)CC(NCc1ccncc1)CC2` (configuration not stated): the cytotoxicity at 10 µM is -13.9%.

Turning to `O=C(c1ccco1)N1CC[C@@H](N2CCOCC2)[C@@H]1Cc1ccccc1`, the cytotoxicity at 10 µM was -77%.

With `CN(C)Cc1nnc2n1CCN(Cc1ccccn1)CC2`, the cytotoxicity at 10 µM worked out at 2.05%.

Take `Cc1nccc([C@@H]2C[C@@H]3CCN(Cc4ccco4)C[C@H]3O2)n1`: the cytotoxicity at 10 µM was -2.61%.

With `CC(C)c1cc(C(=O)N2CCN(C)[C@@H]3CS(=O)(=O)C[C@@H]32)no1`, the cytotoxicity at 10 µM amounted to 4.14%.

Regarding `Cc1cc(C)n(CCCN(C)C(=O)C2COc3ccccc3C2)n1` (configuration not stated), the cytotoxicity at 10 µM was -5.95%.

In the case of `COCCn1cnnc1CN(C)c1nc(N)ncc1C`, the cytotoxicity at 10 µM was -7.85%.

Turning to `O=C(NCCCO)C1(N2CCCCC2)Cc2ccccc2C1`, the cytotoxicity at 10 µM was -3.07%.

Regarding `c1cc(-c2cn[nH]c2)ncc1CN1CCCCC1`, the cytotoxicity at 10 µM is -1.35%.

For the molecule `Cc1ccc(C2CC(=O)NCc3nc(N)sc32)cc1C` (configuration not stated), the cytotoxicity at 10 µM is -8.47%.

Consider `CN(Cc1ccoc1)C(=O)C1CC(=O)N(Cc2ccncc2)C1` (configuration not stated), for which the cytotoxicity at 10 µM was -0.766%.

In the case of `Cc1ccc2c(c1)OC(C)(C)CC2NC(=O)C1CCN(S(C)(=O)=O)CC1` (configuration not stated), the cytotoxicity at 10 µM was found to be 1.93%.

For `CC(O)c1cccc(N2CCC3(CC2)Nc2ccccc2NC3=O)n1` (configuration not stated), the cytotoxicity at 10 µM was -10.6%.

Turning to `COc1ccc(C(C)N(C)Cc2nc3c(cnn3C)c(=O)[nH]2)cc1` (configuration not stated), the cytotoxicity at 10 µM was -7.42%.

In the case of `c1csc(-c2noc(CNC3CCc4ncnn4C3)n2)c1` (configuration not stated), the cytotoxicity at 10 µM was -9.3%.

`CCn1ccnc1CN1CCN(CC(O)c2ccc(OC)cc2)CC1` (configuration not stated): the cytotoxicity at 10 µM was -15.1%.

As to `COc1ccc(C2CCCCCN2CCCNS(C)(=O)=O)cc1` (configuration not stated), the cytotoxicity at 10 µM was -6.07%.

Consider `Cc1csc(N2CCN(C(=O)c3c(C)oc(C)c3C)CC2)n1`, for which the cytotoxicity at 10 µM was -14%.

Regarding `CC(=O)NC1CCCN(C(=O)NCc2ccc(-n3cccn3)cc2)C1` (configuration not stated), the cytotoxicity at 10 µM is -11.8%.

`O=C(NCCc1coc(-c2ccc(F)cc2)n1)NC1CC1`: the cytotoxicity at 10 µM was -3.24%.

In the case of `Cc1cc(OCC(=O)N2CCCC(c3nc(C)c(C)s3)C2)no1` (configuration not stated), the cytotoxicity at 10 µM is -16.4%.

Take `Cc1nc(C(=O)N2CCCC2c2c(C)nn(C)c2Cl)ccc1C#N` (configuration not stated): the cytotoxicity at 10 µM was -12.8%.

Consider `CCOC(=O)C1CCN(Cc2csc(-c3ccc(C)o3)n2)CC1`, for which the cytotoxicity at 10 µM is -11.4%.

`CNc1cc2c(nn1)CCN(C(=O)C1CCCc3ccccc31)C2` (configuration not stated): the cytotoxicity at 10 µM is -17.2%.

Take `Cc1cc(CNC(=O)N2CCCN(Cc3ccccc3)CC2)no1`: the cytotoxicity at 10 µM was -8.26%.

Regarding `Cc1ccc(C(=O)N2CCN3C[C@H](Oc4cccc(F)c4)C[C@H]3C2)cn1`, the cytotoxicity at 10 µM was found to be 11.2%.

On to `CN(Cc1ccco1)[C@@H]1CN(Cc2ccccn2)C[C@@H]2CCCO[C@@H]21`, for which the cytotoxicity at 10 µM was determined as 0.34%.

`CC(C)OCc1ncn2c1CN(CCO)CCC2`: the cytotoxicity at 10 µM was 8.37%.

In the case of `Cc1cc(CN2C[C@H]3CCC[C@@]3(COCc3csc(C)n3)C2)no1`, the cytotoxicity at 10 µM was determined as 11.6%.

Consider `O=C(NCc1cncc2c1CCN(C1CCOC1)C2)c1ccco1` (configuration not stated), for which the cytotoxicity at 10 µM came out at 0.797%.

As for `O=C(N1CCOCC1)N1CCc2ncnc(Oc3cccnc3)c2CC1`, the cytotoxicity at 10 µM is -0.82%.

Take `CN(C)[C@@H]1CCN(C(=O)C2CCOCC2)[C@H]1Cc1ccncc1`: the cytotoxicity at 10 µM worked out at 1.72%.

With `COCCN1CCN(S(=O)(=O)C2CC2)Cc2ccc(C)nc21`, the cytotoxicity at 10 µM was 3.38%.

(Values after ChEMBL document CHEMBL4513216, “Probing the Open Global Health Chemical Diversity Library for Multistage-Active Starting Points for Next-Generation Antimalarials” (ACS Infect Dis, 2020).)
